Bioassay records deposited in PubChem by several laboratories.
Most compounds without a hit are left out; they make up all but 3.7% or so of the library.
NPY-Y2 PAM-ag = potentiates or activates human NPY-Y2 receptor; cells expressing NPY-Y2, potentiator/agonist read-out; activation, % at 3.6 µM; hit rate 0.45% among 220,000; in the data active = activation above about 27%;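 also: cells stimulated with NPY near EC25 plus isoproterenol at EC100; 0% = vehicle plus submaximal agonist and 100% = vehicle plus saturating agonist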
Cl transport mod = KCC2 (human) Cl- transport modulation; Q9H2X9; KCC2 cells, thallium flux FluoZin-2 fluorescence; B-score of Tl+ flux slope (higher = more flux/activation; lower = inhibition) at 10 µM; hit rate 2.2% among 190,000; AID 1456;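 active = thallium flux slope and its plate-corrected score both differing from the plate sample mean at a set confidence after two filtering rounds, in either direction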;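 also: slope of fluorescence scaled to starting intensity during 10 to 20 s after thallium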
Target sequence (Q9H2X9 whole entry, looked up): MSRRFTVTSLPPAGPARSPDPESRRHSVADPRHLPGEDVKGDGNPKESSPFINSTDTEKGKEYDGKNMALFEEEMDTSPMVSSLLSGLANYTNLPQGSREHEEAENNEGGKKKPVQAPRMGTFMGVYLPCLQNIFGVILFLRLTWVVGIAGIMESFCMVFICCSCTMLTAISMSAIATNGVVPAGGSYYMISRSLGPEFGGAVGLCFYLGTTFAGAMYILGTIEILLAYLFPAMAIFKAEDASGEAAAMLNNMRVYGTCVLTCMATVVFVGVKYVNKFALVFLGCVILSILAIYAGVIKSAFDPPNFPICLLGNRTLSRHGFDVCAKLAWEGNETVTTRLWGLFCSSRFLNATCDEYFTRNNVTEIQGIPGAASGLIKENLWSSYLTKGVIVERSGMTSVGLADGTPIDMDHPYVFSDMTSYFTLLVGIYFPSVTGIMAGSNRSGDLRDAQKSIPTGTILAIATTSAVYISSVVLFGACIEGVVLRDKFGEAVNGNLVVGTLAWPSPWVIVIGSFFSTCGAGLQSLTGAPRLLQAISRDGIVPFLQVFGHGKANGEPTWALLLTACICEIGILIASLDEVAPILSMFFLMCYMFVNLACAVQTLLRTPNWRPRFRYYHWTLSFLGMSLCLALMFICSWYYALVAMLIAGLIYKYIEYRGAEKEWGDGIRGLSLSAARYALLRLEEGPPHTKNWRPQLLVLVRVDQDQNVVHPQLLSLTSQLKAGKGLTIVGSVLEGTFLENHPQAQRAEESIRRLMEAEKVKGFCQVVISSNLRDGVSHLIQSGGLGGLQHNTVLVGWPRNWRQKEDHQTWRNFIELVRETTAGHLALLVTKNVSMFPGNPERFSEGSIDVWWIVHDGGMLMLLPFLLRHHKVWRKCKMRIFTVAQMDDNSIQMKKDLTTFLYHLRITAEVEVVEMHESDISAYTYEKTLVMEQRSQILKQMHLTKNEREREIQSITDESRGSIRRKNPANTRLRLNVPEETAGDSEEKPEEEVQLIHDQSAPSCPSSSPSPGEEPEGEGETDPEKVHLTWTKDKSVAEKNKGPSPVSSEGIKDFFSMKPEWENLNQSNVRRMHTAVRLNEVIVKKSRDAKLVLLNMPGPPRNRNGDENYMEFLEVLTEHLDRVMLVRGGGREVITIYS
NPY-Y1 PAM-ag = potentiates or activates human NPY-Y1 receptor. NPY-Y1 expressing cells, potentiator/agonist activation. activation, % at 3.6 µM. hit rate 0.37% among 220,000. AID 1304; in the data active = activation above about 33%, passing the limit was not always enough;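 also: cells stimulated with NPY at EC10 then isoproterenol at EC100; 0% = low agonist plus stimulus and 100% = saturating agonist plus stimulus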
NPY Y2 blocker = antagonists of human neuropeptide Y receptor Y2; P49146; NPY-Y2 expressing cells, antagonist mode; inhibition, % at 2.7 µM; hit rate 0.99% among 140,000; in the data active = inhibition above about 17%;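 also: 0% = vehicle with agonist challenge and 100% = reference antagonist with challenge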
NPY-Y1 antag = antagonists of human neuropeptide Y receptor Y1; HEK293-CNG Y1 cells, membrane potential fluorescence; NPY at EC95, then isoproterenol; inhibition, % at 3.6 µM; hit rate 1% among 200,000; AID 1040;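 active = inhibition above the campaign mean inhibition of all tested compounds plus 3 SD, cut at about 20% in these data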;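 also: 0% = DMSO wells given NPY plus isoproterenol and 100% = isoproterenol alone without NPY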
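Assay system: HEK293 cells with Y1 receptor plus CNG channel | Probe or stimulus: NPY (25 nM), isoproterenol (1 µM), Ro 20-1724 (25 µM) | Timing: Compound incubation 1 h at room temperature, readout 45 min post-stimulation | Measured by: Membrane-potential fluorescent dye readout | Benchmarks: High control isoproterenol alone, low control NPY with isoproterenol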
Furin inhibitor = blocks human furin protease activity. P09958. inhibition, % at 20 µM or 30 µM. hit rate 0.061% among 220,000. purified furin, fluorogenic substrate cleavage; in the data active = inhibition above about 25%
Starred values were filed as active, the others as inactive; nt = no result shown.

SMILES	NPY-Y2 PAM-ag	Cl transport mod	NPY-Y1 PAM-ag	NPY Y2 blocker	NPY-Y1 antag	Furin inhibitor
CNC(=S)N/N=C1\C(=O)c2cccc3cccc1c23	14	43*	9	-1	-5	9
CCSc1nc(O)cc(=O)[nH]1	-3	nt	-9	nt	nt	-25
CCC(C)NC(=O)CSc1nc2ccc(N3CCOCC3)cc2c(=O)n1CCc1ccccc1 (configuration not stated)	6	0.61	12	0	-4	-14
COC(=O)c1sccc1NC(=O)CC1C(=O)NCCN1C(=O)Nc1cc(Cl)ccc1OC (configuration not stated)	-7	-0.34	-2	nt	nt	-1
Cc1cc2c(OCC(O)CNC(C)(C)C)cccc2[nH]1 (configuration not stated)	105*	0.55	111*	3	-19	-17
COc1ccc(-c2c(C#N)sc(C(N)=O)c2-c2ccc(OC)cc2)cc1	-12	-2.6	-19	nt	nt	-7
N#Cc1c(N2CCN(C(=O)c3ccccc3Cl)CC2)nc(-c2ccccc2)c2c1CCCC2	1	-0.0045	5	7	6	-35
CC(=O)Nc1ccc(N2C(C(C)=O)=NN(c3ccc(Cl)cc3)C2c2sccc2C)cc1 (configuration not stated)	6	-0.81	8	0	1	17
C=CC[n+]1ccc(/C=C2\C=Cc3cc(C)ccc3N2CC)c2ccccc21	31*	-0.58	27	nt	8	-35
CCCCNC(=O)c1onc(CSc2ccccc2CC)c1C(=O)O	-51	-2.3	-22	14	21*	2
O=C(Nc1cc(S(=O)(=O)N2CCOCC2)ccc1Cl)C(=O)c1c(-c2ccccc2)cc2ccccn12	11	-2	7	6	4	-22
O=C(O)c1ccccc1NS(=O)(=O)c1ccc(NNC(=S)Nc2ccc(OC(F)F)cc2)c([N+](=O)[O-])c1	6	-0.13	11	nt	0	-17
O=C(NCc1cccnc1)c1cccn2c(=O)c3sccc3nc12	-15	nt	-5	5	5	-8
C=CCc1ccccc1OCC(CN1CCCCC1)OC(C)=O (configuration not stated)	104*	0.28	112*	3	-17	-22
CC(C)CSC1=NSC2=NC(=O)/C(=C\c3ccccc3)C(=N)N12	-27	139*	-19	nt	0	-4
CCCOC(=S)NC(=O)c1sc2ccccc2c1Cl	4	60*	6	6	5	-16
C1CCN(c2nc(N3CCCCC3)nc(N3CCNCC3)n2)CC1	96*	0.36	103*	6	-26	-6
CC(C)c1[nH]nc2c1C(c1cccnc1)C(C#N)=C(N)O2 (configuration not stated)	-6	0.27	-5	1	1	-8
CCn1c(=S)[nH]c2cc(C(=O)OC)ccc2c1=O	6	9.2*	17	2	3	-27
NC(=O)c1cc2c3ccccc3ccn2c1-c1ccccc1	-11	nt	19	nt	nt	-15
Cc1ccccc1Nc1c(-c2ccccn2)nc2ccccn12	35*	-0.85	35*	nt	6	-13
CC/C(=N\Nc1ccc([N+](=O)[O-])cc1)c1ccccc1	4	0.14	21	nt	-5	-36
COc1cc2c(cc1OC)C(c1cccc([N+](=O)[O-])c1)N(C(=O)c1ccc(F)cc1)CC2 (configuration not stated)	-2	nt	-27	33*	32*	-16
NNC(=O)[C@@H]1C[C@@H]1c1ccccc1	2	1.3	-21	3	1	-21
CCOc1ccc(C2CC(c3ccccc3C)n3ncnc3N2)cc1 (configuration not stated)	-12	nt	-13	24*	21*	-5
SMILES	NPY-Y2 PAM-ag	Cl transport mod	NPY-Y1 PAM-ag	NPY Y2 blocker	NPY-Y1 antag	Furin inhibitor
CC12CCC(C/C1=N/O)C2(C)CBr (configuration not stated)	-1	0.45	7	nt	nt	-17
O=c1cc(-c2ccccc2Cl)oc2c(NS(=O)(=O)c3cc(Cl)cc(Cl)c3O)ccc(O)c12	41*	20*	56*	2	-5	-6
CC1CC(C)CN(c2oc(-c3ccco3)nc2C#N)C1 (configuration not stated)	3	nt	-33	27*	24*	21
CCSc1nnc(-c2cccnc2)n1-c1ccc(Cl)c(C)c1	5	-1.5	-13	2	2	-18
COC(=O)c1cc(NC(=O)c2c(Cl)cnn2C)cc(C(=O)OC)c1	2	0.32	-21	4	-3	-2
O=C(NCCN1CCOCC1)c1cnn2c(-c3ccccc3)cc(-c3ccccc3)nc12	-20	-0.38	-84	20*	36*	-24
Cc1ccc(NC(=O)CCn2ccc([N+](=O)[O-])n2)nc1	-4	0.77	-5	0	1	-9
FC(F)(F)COc1nc(N2CCOCC2)nc(N(c2ccccc2)c2ccccc2)n1	-8	nt	-21	20*	21*	-10
CCN(CC)S(=O)(=O)c1cccc(NC2=NCC(C)S2)c1 (configuration not stated)	6	1.2	13	nt	-1	-18
Cc1cccc(OCCn2c(NC(=O)c3ccco3)nc3ccccc32)c1	-53	1.5	-107	37*	34*	-20
C=CCc1cc(C)ccc1OCC(O)CN1CCN(c2ccccc2)CC1 (configuration not stated)	56*	-0.33	54*	9	-7	-20
CCOCCCN1C(=O)CN(C2CCCCC2)C(=O)C1c1ccc(OC)c(OC)c1 (configuration not stated)	-5	nt	11	2	5	-22
Cc1nc2c3cc(F)ccc3n(Cc3ccc(F)cc3)c2s1	-10	-0.047	-35	18*	27*	-22
COc1cc2c(cc1OC)-c1cc(NC3CCCCCCC3)nc(=O)n1CC2	-54	-1.3	-65	72*	64*	-179
Cc1ccc2nc(-c3cccnc3)c(Nc3ccccc3C)n2c1	41*	-0.61	46*	nt	-6	-15
CN(CC(=O)NCCc1ccccc1)S(=O)(=O)c1cccc2nsnc12	-7	-0.7	-15	4	9	-26
N#Cc1c(N2CCCCC2)nc(N2CCCCC2)c2c1CCN(Cc1ccccc1)C2	-4	-0.53	-33	25*	23*	-8
O=C(O)C1CCN(c2nc(-c3ccccc3)nc3c2oc2ccccc23)CC1	-8	-2.8*	-4	1	-16	-31
CCCN(CCC)S(=O)(=O)c1ccc(Cl)c([N+](=O)[O-])c1	77*	-1.3	77*	nt	-13	-16
COc1ccc(NC(=O)C(=O)NNC(=O)C(C)Oc2ccc(Cl)cc2Cl)cc1 (configuration not stated)	1	76*	7	nt	6	-15
O=C(O)c1cccc(N2CCCC2=O)c1	-2	0.47	8	3	9	-19
CCC(CC)C1=NN2C(=N)/C(=C\c3cc(C)n(-c4cccc(C)c4)c3C)C(=O)N=C2S1	3	6.3	-5	4	6	-22
CN1CCN(c2ccccc2NC(=O)c2sc3ccccc3c2Cl)CC1	-11	0.097	-11	nt	9	-10
